Series [1] is described as follows: Cmax in CD1 mouse at 10 mg/kg, po. It is filed as ADME, organism-based. Details: dose 10 mg/kg, route oral. As to conditions: in vivo. The procedure, abridged:
(§1)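 Mouse PK: oral dose 10 mg/kg in 2.5% EtOH, 1 drop Tween-80, 25% PEG400 in PBS; iv dose 3 mg/kg in 2.5% EtOH, 5% DMSO, 1 drop Tween-80, 25% PEG400 in PBS. Oral bioavailability, iv half-life, oral AUC and Cmax derived from plasma profiles.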

The target in series [2] is Poly [ADP-ribose] polymerase 2 (Homo sapiens, UniProt Q9UGN5). In words: Inhibition of human recombinant PARP2.
Chain of Poly [ADP-ribose] polymerase 2 (Q9UGN5 whole entry): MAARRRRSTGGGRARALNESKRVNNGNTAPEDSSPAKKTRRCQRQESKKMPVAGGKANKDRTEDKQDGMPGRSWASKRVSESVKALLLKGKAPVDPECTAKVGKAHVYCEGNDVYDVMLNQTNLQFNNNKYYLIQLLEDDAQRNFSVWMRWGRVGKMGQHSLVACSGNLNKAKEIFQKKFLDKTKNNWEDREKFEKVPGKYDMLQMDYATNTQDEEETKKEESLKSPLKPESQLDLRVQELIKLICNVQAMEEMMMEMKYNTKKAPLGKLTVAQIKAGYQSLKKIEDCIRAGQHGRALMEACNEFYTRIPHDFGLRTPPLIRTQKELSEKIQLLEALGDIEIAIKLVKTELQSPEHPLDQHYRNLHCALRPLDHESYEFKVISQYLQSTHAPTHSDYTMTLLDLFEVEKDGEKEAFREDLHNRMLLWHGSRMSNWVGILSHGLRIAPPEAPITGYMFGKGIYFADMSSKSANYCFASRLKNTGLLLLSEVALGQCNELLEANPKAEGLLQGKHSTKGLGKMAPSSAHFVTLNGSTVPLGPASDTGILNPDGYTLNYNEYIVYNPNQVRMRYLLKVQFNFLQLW
Series [3] can be described thus: Oral bioavailability in CD1 mouse at 10 mg/kg. It is filed as ADME, organism-based. As to conditions: in vivo. In outline: as §1
Series [4] in a line: AUC in CD1 mouse at 10 mg/kg, po. It is filed as ADME, organism-based. Details: dose 10 mg/kg, route oral. As to conditions: plasma. The procedure, abridged:
as §1

A short description of series [5]: Half life in CD1 mouse at 3 mg/kg, iv. Format: ADME, organism-based. Set-up: dose 3 mg/kg, route intravenous. The conditions noted are these: in vivo. The procedure, abridged:
as §1

The nature of series [6]: Clearance in Beagle dog at 2.5 mg/kg. It is filed as ADME, organism-based, Canis lupus familiaris. Details: dose 2.5 mg/kg. The conditions noted are these: in vivo.
Series [7] is described as follows: Clearance in CD1 mouse at 10 mg/kg. Details: dose 10 mg/kg. As to conditions: in vivo. It is filed as ADME, organism-based. In outline:
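Mouse pharmacokinetics. Oral dose of 10 mg/kg in 2.5% EtOH, 1 drop Tween-80 and 25% PEG400 in PBS. Intravenous dose of 3 mg/kg in 2.5% EtOH, 5% DMSO, 1 drop Tween-80 and 25% PEG400 in PBS.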

A short description of series [8]: AUC in cynomolgus monkey at 2.5 mg/kg, po. As to conditions: plasma. Details: dose 2.5 mg/kg, route oral. Format: ADME, organism-based, Macaca fascicularis.
Series [9] in a line: Cmax in cynomolgus monkey at 2.5 mg/kg, po. It is filed as ADME, organism-based, Macaca fascicularis. Details: dose 2.5 mg/kg, route oral. As to conditions: in vivo.
Series [10] in a line: Half life in cynomolgus monkey at 2.5 mg/kg, iv. It is filed as ADME, organism-based, Macaca fascicularis. Details: dose 2.5 mg/kg, route intravenous. The conditions noted are these: in vivo.
Series [11] can be described thus: AUC in Beagle dog at 2.5 mg/kg, po. Details: dose 2.5 mg/kg, route oral. As to conditions: plasma. It is filed as ADME, organism-based, Canis lupus familiaris.
The nature of series [12]: Volume of distribution at steady state in Beagle dog at 2.5 mg/kg. Format: ADME, organism-based, Canis lupus familiaris. Set-up: dose 2.5 mg/kg. As to conditions: in vivo, read-out: Vdss.
A short description of series [13]: Volume of distribution at steady state in CD1 mouse at 10 mg/kg. Format: ADME, organism-based. Set-up: dose 10 mg/kg. As to conditions: in vivo, read-out: Vdss.
Series [14] is described as follows: AUC in Sprague-Dawley rat at 5 mg/kg, po. It is filed as ADME, organism-based. Details: dose 5 mg/kg, route oral. As to conditions: plasma.
A short description of series [15]: Cmax in Beagle dog at 2.5 mg/kg, po. It is filed as ADME, organism-based, Canis lupus familiaris. Details: dose 2.5 mg/kg, route oral. The conditions noted are these: in vivo.
A short description of series [16]: Clearance in Sprague-Dawley rat at 5 mg/kg. Details: dose 5 mg/kg. Format: ADME, organism-based. The conditions noted are these: in vivo.
Series [17] can be described thus: Oral bioavailability in Sprague-Dawley rat at 5 mg/kg. Format: ADME, organism-based. The conditions noted are these: in vivo.
Series [18] in a line: Volume of distribution at steady state in Sprague-Dawley rat at 5 mg/kg. As to conditions: in vivo, read-out: Vdss. It is filed as ADME, organism-based. Details: dose 5 mg/kg.
The nature of series [19]: Oral bioavailability in Beagle dog at 2.5 mg/kg. It is filed as ADME, organism-based, Canis lupus familiaris. The conditions noted are these: in vivo.
A short description of series [20]: Volume of distribution at steady state in cynomolgus monkey at 2.5 mg/kg. Format: ADME, organism-based, Macaca fascicularis. Set-up: dose 2.5 mg/kg. As to conditions: in vivo, read-out: Vdss.
Series [21] can be described thus: Cmax in Sprague-Dawley rat at 5 mg/kg, po. It is filed as ADME, organism-based. Set-up: dose 5 mg/kg, route oral. As to conditions: in vivo.
The nature of series [22]: Half life in Beagle dog at 2.5 mg/kg, iv. Format: ADME, organism-based, Canis lupus familiaris. Set-up: dose 2.5 mg/kg, route intravenous. As to conditions: in vivo.
Series [23] is described as follows: Half life in Sprague-Dawley rat at 5 mg/kg, iv. Format: ADME, organism-based. Set-up: dose 5 mg/kg, route intravenous. The conditions noted are these: in vivo.
The nature of series [24]: Oral bioavailability in cynomolgus monkey at 2.5 mg/kg. The conditions noted are these: in vivo. Format: ADME, organism-based, Macaca fascicularis.
Series [25] can be described thus: Clearance in cynomolgus monkey at 2.5 mg/kg. Format: ADME, organism-based, Macaca fascicularis. Details: dose 2.5 mg/kg. The conditions noted are these: in vivo.
The next series deals with MX1. Description: animal or person. The conditions noted are these: Mus musculus, MX1, ip, 816 h, read-out: TGI.
In series [26] the test system is B16-F10. Description: Antitumor activity against mouse B16F10 cells xenografted in C57BL/6 mouse assessed as growth inhibition at 50 mg/kg/day, po after 14 days relative to control. Format: functional. As to conditions: B16-F10, 336 h, read-out: TGI.
Series [27] deals with B16-F10. In words: Antitumor activity against mouse B16F10 cells xenografted in C57BL/6 mouse assessed as tumor volume at 50 mg/kg/day, po after 14 days. Format: functional.
For series [28], the system named is B16-F10. Description: Antitumor activity against mouse B16F10 cells xenografted in C57BL/6 mouse assessed as tumor volume at 50 mg/kg/day, po after 17 days. It is filed as functional.

The structures appear in SMILES notation.

Molecule `C[C@]1(c2nc3c(C(N)=O)cc(F)cc3[nH]2)CCCN1` came in with a maximum concentration (Cmax) in series [1] of 1000 ng/mL. Besides, the inhibition constant Ki in series [2] amounted to 4 nM. The molecule also yielded a bioavailability in series [3] of 100%. This molecule yielded an AUC in series [4] of 1500 ng·h/mL. In [5], this molecule gave a half-life of 0.5 h.

In series [1], `CC1(c2nc3c(C(N)=O)cccc3[nH]2)CCNCC1` displayed a maximum concentration (Cmax) of 100 ng/mL. In addition, the Ki in series [2] turned out to be 2 nM. For the same molecule, the bioavailability in [3] came out at 20%. This molecule registered an AUC in [4] of 400 ng·h/mL. The molecule also showed a half-life in [5] of 1.2 h.

With `CC(C)N1CCC(C)(c2nc3c(C(N)=O)cccc3[nH]2)C1` (stereo unspecified), the maximum concentration (Cmax) in series [1] came to 500 ng/mL. In series [3], this molecule came in with a bioavailability of 100%. Further, in series [4], the AUC was found to be 1000 ng·h/mL. This molecule gave a half-life in series [5] of 1.4 h.

In the case of `C[C@@]1(c2nc3c(C(N)=O)cccc3[nH]2)CCCN1`, the Cmax in series [1] was 800 ng/mL; in series [9], 200 ng/mL; in [15], 500 ng/mL; in [21], 600 ng/mL. Also, the clearance is 15 mL/min/kg in series [6], 103 mL/min/kg in series [7], 33.3 mL/min/kg in [16] and 23.3 mL/min/kg in series [25]. Also, the bioavailability was determined as 66% in [3], 72% in series [17], 48% in [19] and 39% in series [24]. The AUC in [8] is 700 ng·h/mL; in [11], 1400 ng·h/mL; in series [14], 1900 ng·h/mL; in [4], 1100 ng·h/mL. The half-life was 1.5 h in series [10], 2.2 h in series [22], 2.4 h in series [23] and 1.2 h in [5]. Further, the Vd in [12] came to 2.9 L/kg; in [13] it was 10.3 L/kg; in series [18], 7.5 L/kg; in series [20], 3 L/kg.

`CN1CCCC1(C)c1nc2c(C(N)=O)cccc2[nH]1` (stereo unspecified): the Cmax in [1] was 100 ng/mL. For the same molecule, in series [3], the bioavailability amounted to 36%. The molecule further displayed an AUC in series [4] of 200 ng·h/mL. The half-life in series [5] is 0.55 h.

In turn, `CC1(c2nc3c(C(N)=O)cccc3[nH]2)CCCCN1` (stereo unspecified) gave a Cmax in series [1] of 500 ng/mL. Also, in series [3], the bioavailability was 93%. Besides, the AUC in [4] stood at 1500 ng·h/mL. Also, the half-life in [5] is 1.5 h.

`CC1(c2nc3c(C(N)=O)cccc3[nH]2)CCNC1` (stereo unspecified): the Ki in series [2] amounted to 2 nM.

`O=P1(N(CCCl)CCCl)NCCCO1` (stereo unspecified) [CYCLOPHOSPHAMIDE ANHYDROUS]: in the series on MX1, the inhibition in vivo at 12.5 mg/kg/day was found to be 73%.

In the case of `Cn1nnc2c(C(N)=O)ncn2c1=O` [TEMOZOLOMIDE], in the series on B16-F10 [26], the inhibition in vivo at 50 mg/kg/day came out at 65%. The Activity in the series on B16-F10 [27] was 1198 mm3; with B16-F10 [28], 2318 mm3.

(Values after ChEMBL document CHEMBL1139389, “Discovery of the Poly(ADP-ribose) polymerase (PARP) inhibitor 2-[(R)-2-methylpyrrolidin-2-yl]-1H-benzimidazole-4-carboxamide (ABT-888) for the treatment of cancer” (J Med Chem, 2009).)
